Assay results: ChEMBL document CHEMBL4033786, “Discovery of Novel 1-Cyclopentenyl-3-phenylureas as Selective, Brain Penetrant, and Orally Bioavailable CXCR2 Antagonists” (J Med Chem, 2018)
Values after ≈ are worked out from the molar mass of the structure shown.

Key:
[1] = Passive permeability in MDCK2-MDR1 cells transduced with BacMam2-BCRP at 3 uM after 90 mins by Transwell assay; format: ADME, cell-based, Canis lupus familiaris, MDCK-MDR1; details: dog; read-out: permeability
Outline: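 MDCKII-MDR1 cells transduced with BacMam2-BCRP and grown in Transwells. Compound at 3 μM, in duplicate, was incubated 90 min A→B (and B→A) with and without GF120918 (5 μM, dual P-gp/BCRP inhibitor). Passive permeability (Pexact, nm/s) was calculated by an equation from earlier work. The permeability ratio is A→B permeability with GF120918 over A→B permeability without it.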

[2] = target: T1, C-X-C chemokine receptor type 2 (Homo sapiens, UniProt P25025); test: Antagonist activity at CXCR2 in human whole blood assessed as inhibition of GROalpha-stimulated CD11b upregulation preincubated for 15 mins followed by GROalpha stimulation measured after 15 mins by FITC-staining based FACS analysis
T1 sequence (P25025 whole entry): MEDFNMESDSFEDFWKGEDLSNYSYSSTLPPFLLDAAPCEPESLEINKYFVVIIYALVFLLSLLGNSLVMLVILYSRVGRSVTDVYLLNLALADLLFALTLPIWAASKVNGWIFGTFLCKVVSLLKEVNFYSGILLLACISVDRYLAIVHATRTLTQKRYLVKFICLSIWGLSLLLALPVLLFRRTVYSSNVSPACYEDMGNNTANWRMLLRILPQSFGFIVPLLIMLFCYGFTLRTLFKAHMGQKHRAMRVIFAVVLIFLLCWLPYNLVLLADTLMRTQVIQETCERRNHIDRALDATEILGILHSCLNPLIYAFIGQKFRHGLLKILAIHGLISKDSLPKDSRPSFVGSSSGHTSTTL

[3] = Solubility of compound in fasted state simulated intestinal fluid measured after 4 hrs; format: physicochemical
Outline: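 Solubility in FaSSIF, read after 4 h incubation.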

[4] = target: T1, C-X-C chemokine receptor type 2; test: Antagonist activity at TEV protease cleavage site linked GAL4-VP16-fused recombinant human CXCR2 expressed in cells assessed as inhibition of […] human CXCL1-stimulated beta-arrestin recruitment by CCF4-AM-fluorescence based FRET assay; format: cell-based; details: read-out: pIC50 (converted)
Outline: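 Stable cell line expressing recombinant human CXCR2 linked to a TEV site and Gal4-VP16. Cells were starved 24 h at 37 °C, 5% CO2, then resuspended at ~200,000 cells/mL. They were given compound in DMSO (concentration-response), stimulated with 80 nM hCXCL1 and incubated overnight at 37 °C. CCF4-AM substrate was then added for 2 h at RT in the dark.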

[5] = Efflux ratio of passive permeability in MDCK2-MDR1 cells transduced with BacMam2-BCRP at 3 uM after 90 mins by Transwell assay; format: ADME, cell-based, Canis lupus familiaris, MDCK-MDR1; details: dog
Outline: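 MDCKII-MDR1 cells transduced with BacMam2-BCRP in Transwells. Compound at 3 μM was measured in duplicate, A→B and B→A, after 90 min, with and without 5 μM GF120918. ER = B→A/A→B permeability without inhibitor. System qualified with amprenavir and dantrolene ERs.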

SMILES | Papp at 1.5 h, 3 µM [1] [×10⁻⁶ cm/s] | IC50 [2] [nM] | solubility at 4 h [3] [µg/mL] | IC50 [4] [nM] | efflux ratio at 1.5 h, 3 µM [5]
CCC1CCCC1NC(=O)Nc1ccc(Cl)c(S(=O)(=O)C(C)C)c1O (racemic) |  |  |  | 63.1 | 
CC1=CCC[C@H]1NC(=O)Nc1ccc(Cl)c(S(=O)(=O)C2(CF)CCOCC2)c1O | 21.8 | 251 | 14.9 (≈ 33.3 µM) | 1.26 | 18.7
CC1=CCC[C@H]1NC(=O)Nc1ccc(Cl)c(S(=O)(=O)C2CCN(CCF)CC2)c1O | 21.2 | 200 | 288 (≈ 625 µM) | 0.631 | 7.3
CC(C)S(=O)(=O)c1c(Cl)ccc(NC(=O)NC2CCCOC2)c1O (racemic) |  |  |  | 631 | 
CC(C)S(=O)(=O)c1c(Cl)ccc(NC(=O)NC2CCCC2)c1O |  |  |  | 10 | 
O=C1CN(/N=C/c2ccc(-c3ccc([N+](=O)[O-])cc3)o2)C(O)=N1 [DANTROLENE] |  |  |  |  | > 5
CC(C)S(=O)(=O)c1c(Cl)ccc(NC(=O)NC2CCC3CC32)c1O (stereo not given) |  |  |  | 25.1 | 
CC1=CCC[C@H]1NC(=O)Nc1ccc(Cl)c(S(=O)(=O)C2CCN(C3CCC3)CC2)c1O | 32 | 501 | 491 (≈ 1050 µM) | 0.398 | 3.3
CC(C)S(=O)(=O)c1c(Cl)ccc(NC(=O)NC2CCN(C)CC2)c1O |  |  |  | > 10000 | 
CC(C)S(=O)(=O)c1c(Cl)ccc(NC(=O)NC2C=CCC2)c1O (racemic) |  |  |  | 6.31 | 
COC1CCCCC1NC(=O)Nc1ccc(Cl)c(S(=O)(=O)C(C)C)c1O (racemic) |  |  |  | 1580 | 
CC(C)S(=O)(=O)c1c(Cl)ccc(NC(=O)NC2CCN(C)C2)c1O (racemic) |  |  |  | > 10000 | 
CC1CCCCC1NC(=O)Nc1ccc(Cl)c(S(=O)(=O)C(C)C)c1O (racemic) |  |  |  | 316 | 
CO[C@@H]1CCC[C@H]1NC(=O)Nc1ccc(Cl)c(S(=O)(=O)C(C)C)c1O (racemic) |  |  |  | 251 | 
CC(C)S(=O)(=O)c1c(Cl)ccc(NC(=O)NC2CCCC2(C)C)c1O (racemic) |  |  |  | 158 | 
CC(C)S(=O)(=O)c1c(Cl)ccc(NC(=O)NC2CCCCC2)c1O |  |  |  | 50.1 | 
CC1CCC(NC(=O)Nc2ccc(Cl)c(S(=O)(=O)C(C)C)c2O)C1 (racemic) |  |  |  | 200 | 
CC1=CCC[C@H]1NC(=O)Nc1ccc(Cl)c(S(=O)(=O)C2CCN(CC(F)F)CC2)c1O | 17.7 |  | 59 (≈ 123 µM) | 2.51 | 9.4
CC(C)CN(C[C@@H](O)[C@H](Cc1ccccc1)NC(=O)O[C@H]1CCOC1)S(=O)(=O)c1ccc(N)cc1 |  |  |  |  | > 12
CC1=CCC[C@H]1NC(=O)Nc1ccc(Cl)c(S(=O)(=O)C2CCN(CC(F)(F)F)CC2)c1O |  |  |  | 316 | 
CC1CCCC1NC(=O)Nc1ccc(Cl)c(S(=O)(=O)C(C)C)c1O (racemic) |  |  |  | 10 | 
CC(C)S(=O)(=O)c1c(Cl)ccc(NC(=O)Nc2cccc(F)c2Cl)c1O |  |  |  | 0.398 | 
CC(C)S(=O)(=O)c1c(Cl)ccc(NC(=O)NC2CCCC23CC3)c1O (racemic) |  |  |  | 39.8 | 
CC1=CCC[C@H]1NC(=O)Nc1ccc(Cl)c(S(=O)(=O)C2(CCF)CCOCC2)c1O | 33.7 |  | 26.7 (≈ 57.9 µM) | 31.6 | 10.8
CC(C)S(=O)(=O)c1c(Cl)ccc(NC(=O)NC2C=CCCC2)c1O (racemic) |  |  |  | 10 | 
CC1=CCC[C@H]1NC(=O)Nc1ccc(Cl)c(S(=O)(=O)C2(C)CCN(C3CCC3)CC2)c1O |  |  | 139 (≈ 289 µM) | 3.98 | 
CCC1(S(=O)(=O)c2c(Cl)ccc(NC(=O)N[C@@H]3CCC=C3C)c2O)CCOCC1 | 32.4 | 398 | 16 (≈ 36.1 µM) | 0.316 | 3.2
CC1=C(F)CCC1NC(=O)Nc1ccc(Cl)c(S(=O)(=O)C(C)C)c1O (racemic) |  |  |  | 1.58 | 
CC(C)S(=O)(=O)c1c(Cl)ccc(NC(=O)NC2CCOCC2)c1O |  |  |  | 1260 | 

Other lines, results leading:

Papp at 1.5 h, 3 µM [1] [×10⁻⁶ cm/s] | IC50 [2] [nM] | solubility at 4 h [3] [µg/mL] | IC50 [4] [nM] | efflux ratio at 1.5 h, 3 µM [5] | SMILES
28.2 | 398 | 72 (≈ 179 µM) | 1.26 | 3.2 | COCC(C)S(=O)(=O)c1c(Cl)ccc(NC(=O)N[C@@H]2CCC=C2C)c1O (stereo not given in full)
 |  |  | 3.16 |  | CC1=C(Cl)CCC1NC(=O)Nc1ccc(Cl)c(S(=O)(=O)C(C)C)c1O (racemic)
53.2 | 200 | 6.1 (≈ 14.2 µM) | 0.501 | 3.4 | CC1=CCC[C@H]1NC(=O)Nc1ccc(Cl)c(S(=O)(=O)C2(C)CCOCC2)c1O
26.3 | 251 | 13.7 (≈ 33 µM) | 1.58 | 9.6 | CC1=CCC[C@H]1NC(=O)Nc1ccc(Cl)c(S(=O)(=O)C2CCCOC2)c1O (stereo not given in full)
 |  |  | 0.501 |  | O=C(Nc1ccc(Cl)c(S(=O)(=O)C2(F)CCOCC2)c1O)N[C@@H]1CCC=C1Cl
 |  |  | 10 |  | CC(C)S(=O)(=O)c1c(Cl)ccc(NC(=O)NC2CCCC=C2Cl)c1O (racemic)
 |  |  | 316 |  | O=C(Nc1ccc(Cl)c(S(=O)(=O)C2COC2)c1O)N[C@@H]1CCC=C1Cl
 |  | 395 (≈ 920 µM) | 126 |  | CC1=CCC[C@H]1NC(=O)Nc1ccc(Cl)c(S(=O)(=O)C(C)(C)CN(C)C)c1O
 |  |  | 10 |  | CC(C)S(=O)(=O)c1c(Cl)ccc(NC(=O)NC2CCC=C2F)c1O (racemic)
 |  |  | 100 |  | O=C(Nc1ccc(Cl)c(S(=O)(=O)C2(F)CCOCC2)c1O)N[C@H]1CCC=C1Cl
29.6 |  | 7 (≈ 16.3 µM) | 0.251 | 3.2 | CC1=CCC[C@H]1NC(=O)Nc1ccc(Cl)c(S(=O)(=O)C(C)(C)C2COC2)c1O
 |  |  | 0.398 |  | CC1=CCCC1NC(=O)Nc1ccc(Cl)c(S(=O)(=O)C(C)C)c1O (racemic)
26.7 | 200 | 4.1 (≈ 9.56 µM) | 2 | 3.4 | CC1=CCC[C@H]1NC(=O)Nc1ccc(Cl)c(S(=O)(=O)C2(C)CCCOC2)c1O (stereo not given in full)
12.4 |  | 127 (≈ 297 µM) | 1 | 25.5 | CC1=CCC[C@H]1NC(=O)Nc1ccc(Cl)c(S(=O)(=O)C2CC3(COC3)C2)c1O
 |  |  | 2510 |  | O=C(Nc1ccc(Cl)c(S(=O)(=O)C2COC2)c1O)N[C@H]1CCC=C1Cl
7.2 |  | 15.1 (≈ 36.4 µM) | 0.251 | 26.8 | CC1=CCC[C@H]1NC(=O)Nc1ccc(Cl)c(S(=O)(=O)[C@@H]2CC[C@@H](O)C2)c1O
 |  |  | 12.6 |  | CC1=CCCCC1NC(=O)Nc1ccc(Cl)c(S(=O)(=O)C(C)C)c1O (racemic)
 |  |  | 501 |  | CC(C)(CO)S(=O)(=O)c1c(Cl)ccc(NC(=O)N[C@H]2CCC=C2Cl)c1O
 |  |  | 25.1 |  | CC(C)S(=O)(=O)c1c(Cl)ccc(NC(=O)NC2CCC=C2C(F)(F)F)c1O (racemic)
28.1 |  | 39 (≈ 93.1 µM) | 0.794 | 7 | CC1=CCC[C@H]1NC(=O)Nc1ccc(Cl)c(S(=O)(=O)C2(F)CCOC2)c1O (stereo not given in full)
 |  |  | 3.98 |  | CC(C)(CO)S(=O)(=O)c1c(Cl)ccc(NC(=O)N[C@@H]2CCC=C2Cl)c1O
 |  |  | 0.251 |  | CC(C)(CCO)S(=O)(=O)c1c(Cl)ccc(NC(=O)N[C@@H]2CCC=C2Cl)c1O
 |  |  | 1 |  | CC(C)S(=O)(=O)c1c(Cl)ccc(NC(=O)NC2CCC=C2Cl)c1O (racemic)
 |  |  | 79.4 |  | CC(C)(CCO)S(=O)(=O)c1c(Cl)ccc(NC(=O)N[C@H]2CCC=C2Cl)c1O
